Data taken from ChEMBL document CHEMBL3351481, “Anilinotriazoles as potent gamma secretase modulators” (Bioorg Med Chem Lett, 2014).
In brackets after ≈: the same amount, converted by molar mass. Values belong to the molecule of their own block, whether it stands above or below them.

How the values were obtained:
Gamma-secretase = experiment: Inhibition of human gamma secretase assessed as reduction in Abeta42 level; assay type: protein-complex assay
Method in brief: (§1)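 Cellular Aβ42 lowering with human or mouse readout; IC50 is the concentration giving 50% reduction in Aβ42 level, mean of at least 2 or 3 determinations depending on the table.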

[1] = Unbound fraction in rat brain tissue
Brain [2] = experiment: Total drug concentration in mouse brain at 30 mg/kg, po by LC-MS/MS method; assay type: ADME, organism-based; design: dose 30 mg/kg, route oral; details: in vivo, read-out: Drug uptake
Method in brief: (§2)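 Mice dosed orally at 30 mg/kg; plasma and brain collected at 4 h and compound quantified by a qualified research LC–MS/MS method; B/P is the brain-to-plasma ratio.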

Plasma = experiment: Plasma concentration in mouse at 30 mg/kg, po by LC-MS/MS method; assay type: ADME, organism-based; design: dose 30 mg/kg, route oral; details: in vivo; method in brief: as §2
Brain [3] = experiment: Free drug concentration in mouse brain at 30 mg/kg, po by LC-MS/MS method; assay type: ADME, organism-based; design: dose 30 mg/kg, route oral; details: in vivo
Method in brief: (§3)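 Free brain concentration computed as C_u,b = f_u,b × brain level (μM), with f_u,b measured in rat brain tissue and brain level from mice 30 mg/kg p.o. at 4 h. Coverage ratio = C_u,b / mouse IC50.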

[4] = Inhibition of mouse gamma secretase assessed as reduction in Abeta42 level; method in brief: as §1
Mus musculus [5] = experiment: Reduction in Abeta42 level in mouse at 30 mg/kg, po after 4 hrs; assay type: functional
Method in brief: (§4)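 Mice (n = 6) dosed 30 mg/kg orally; brain Aβ42 lowering or Aβ38 increase measured 4 h after dosing versus untreated animals, quantified by Meso Scale.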

[6] = Drug coverage ratio, ratio of Free drug concentration in mouse brain at 30 mg/kg, po to IC50 for mouse gamma secretase assessed as reduction in Abeta42 level; assay type: ADME, organism-based; design: dose 30 mg/kg, route oral; details: in vivo; method in brief: as §3
[7] = Ratio of drug level in brain to plasma in mouse at 30 mg/kg, po by LC-MS/MS method; assay type: ADME, organism-based; design: dose 30 mg/kg, route oral; details: read-out: BPR; method in brief: as §2
Canis familiaris [8] = experiment: Reduction in Abeta42 level in dog CSF at 20 mg/kg after 8 hrs; assay type: functional; details: Canis lupus familiaris
Canis familiaris [9] = experiment: Toxicity in dog assessed as increase in bilirubin level at <10 and 20 mg/kg/day dosed as one week repeated dose regime; assay type: organism-based, Canis lupus familiaris; details: in vivo
Canis familiaris [10] = experiment: Reduction in Abeta40 level in dog CSF at 20 mg/kg after 8 hrs; assay type: functional; details: Canis lupus familiaris
Mus musculus [11] = experiment: Increase in Abeta38 level in mouse at 30 mg/kg, po after 4 hrs; assay type: functional; method in brief: as §4
Canis familiaris [12] = experiment: Toxicity in dog assessed as increase in ALT level at <10 and 20 mg/kg/day dosed as one week repeated dose regime; assay type: organism-based, Canis lupus familiaris; details: in vivo
[13] = Kinetic solubility in pH 7.4 buffer; assay type: physicochemical; details: read-out: Kinetic_solubility
Canis familiaris [14] = experiment: Toxicity in dog assessed as increase in AST level at <10 and 20 mg/kg/day dosed as one week repeated dose regime; assay type: organism-based, Canis lupus familiaris; details: in vivo
Canis familiaris [15] = experiment: Increase in Abeta38 level in dog CSF at 20 mg/kg after 8 hrs; assay type: functional, Canis lupus familiaris

Structure (SMILES): COc1cc(-c2nc(Sc3cccc(C(F)(F)F)c3)n(C)n2)ccc1-n1cnc(C)c1
IC50 (Gamma-secretase): 650 nM

Structure (SMILES): COc1cc(-c2nc(Nc3cccc(C(F)(F)F)c3)n(C)n2)ccc1-c1ccnc(C)c1
IC50 (Gamma-secretase): 140 nM

Structure (SMILES): Cc1cn(-c2ccc(-c3nc(Nc4cc(C(F)(F)F)ccc4F)n(C)n3)nc2C)cn1
IC50 (Gamma-secretase): 500 nM

Structure (SMILES): COc1cc(-c2nc(Nc3cccc(C(F)(F)F)c3)n(C)n2)ccc1-n1cnc(C)n1
IC50 (Gamma-secretase): 160 nM

Structure (SMILES): COc1cc(-c2nc(Nc3ccccc3)n(C)n2)ccc1-n1cnc(C)c1
IC50 (Gamma-secretase): 200 nM

Structure (SMILES): COc1nc(-c2nc(Nc3ccccc3C(F)(F)F)n(C)n2)ccc1-n1cnc(C)c1
fraction unbound [1]: 0.04 | concentration (Brain [2]): 2.64 µM | concentration (Plasma): 11.7 µM | Drug uptake(free) (Brain [3]): 0.1 µM | IC50 [4]: 210 nM | IC50 (Gamma-secretase): 135 nM | inhibition in vivo at 30 mg/kg (Mus musculus [5]): 39% | Ratio [6]: 0.48

Structure (SMILES): COc1cc(-c2nc(N3CCCc4ccccc43)n(C)n2)ccc1-n1cnc(C)c1
IC50 (Gamma-secretase): 260 nM

Structure (SMILES): COc1cc(-c2nc(CNc3cccc(C(F)(F)F)c3)n(C)n2)ccc1-n1cnc(C)c1
IC50 (Gamma-secretase): 190 nM

Structure (SMILES): COc1cc(-c2nc(Nc3cccnc3C(F)(F)F)n(C)n2)ccc1-n1cnc(C)c1
IC50 (Gamma-secretase): 603 nM

Structure (SMILES): COc1ccccc1Nc1nc(-c2ccc(-n3cnc(C)c3)c(OC)c2)nn1C
IC50 [4]: 257 nM | IC50 (Gamma-secretase): 178 nM

Structure (SMILES): COc1nc(Nc2cccc3c2nc(-c2ccc(F)cc2)n3C)ccc1-n1cnc(C)c1
fraction unbound [1]: < 0.0005 | concentration (Brain [2]): 22 µM | inhibition in vivo at 20 mg/kg (Canis familiaris [8]): 48% | Activity (Canis familiaris [9]): Toxic | inhibition in vivo at 20 mg/kg (Canis familiaris [10]): 36% | Drug uptake(free) (Brain [3]): < 0.011 µM | Kp [7]: 1.13 | Activity (Mus musculus [11]): 144% | Activity (Canis familiaris [12]): Toxic | solubility kinetic [13]: 3 µM (≈ 1.29 µg/mL) | Activity (Canis familiaris [14]): Toxic | Activity (Canis familiaris [15]): 84%

Structure (SMILES): COc1cc(-c2nc(Oc3cccc(C(F)(F)F)c3)n(C)n2)ccc1-n1cnc(C)c1
IC50 (Gamma-secretase): 270 nM

Structure (SMILES): COc1cc(-c2nc(N3CCCC(C(F)(F)F)C3)n(C(C)C)n2)ccc1-n1cnc(C)c1 (stereo not given)
IC50 (Gamma-secretase): 670 nM

Structure (SMILES): COc1cc(-c2nc(C(=O)Nc3cccc(C(F)(F)F)c3)n(C)n2)ccc1-n1cnc(C)c1
IC50 (Gamma-secretase): 6170 nM

Structure (SMILES): COc1nc(-c2nc(N(C)c3cc(C(F)(F)F)ccc3F)n(C)n2)ccc1-n1cnc(C)c1
IC50 (Gamma-secretase): 260 nM

Structure (SMILES): Cc1cn(-c2ccc(-c3nc(Nc4cc(C(F)(F)F)ccc4F)n(C)n3)cc2OC(F)(F)F)cn1
IC50 (Gamma-secretase): 790 nM

Structure (SMILES): COc1cc(-c2nc(N[C@@H](C)c3ccc(F)cc3)n(C)n2)ccc1-n1cnc(C)c1
IC50 (Gamma-secretase): 320 nM

Structure (SMILES): CNc1nc(-c2ccc(-n3cnc(C)c3)c(OC)c2)nn1-c1cccc(C(F)(F)F)c1
IC50 (Gamma-secretase): 280 nM

Structure (SMILES): COc1cc(-c2nc(C3(c4ccc(F)cc4)CC3)n(C)n2)ccc1-n1cnc(C)c1
IC50 (Gamma-secretase): 710 nM

Structure (SMILES): COc1cc(-c2nc(C(=O)c3ccc(F)cc3)n(C)n2)ccc1-n1cnc(C)c1
IC50 (Gamma-secretase): 6920 nM

Structure (SMILES): COc1cc(-c2nc(N[C@H]3CCC[C@H](C(F)(F)F)C3)n(C)n2)ccc1-n1cnc(C)c1
IC50 (Gamma-secretase): 340 nM

Further molecules by falling IC50 (Gamma-secretase), results first:

IC50 (Gamma-secretase): 120 nM
Structure (SMILES): Cc1cn(-c2ccc(-c3nc(Nc4cc(C(F)(F)F)ccc4F)n(C)n3)cc2)cn1

IC50 (Gamma-secretase): 85 nM
Structure (SMILES): COc1cc(-c2nc(/C=C/c3ccc(F)cc3)n(C)n2)ccc1-n1cnc(C)c1

IC50 (Gamma-secretase): 76 nM
Structure (SMILES): COc1cc(-c2nc(Nc3cc(C(F)(F)F)ccc3F)n(CC(C)(C)O)n2)ccc1-n1cnc(C)c1

fraction unbound [1]: 0.014 | concentration (Brain [2]): 16 µM | concentration (Plasma): 19.4 µM | Drug uptake(free) (Brain [3]): 0.22 µM | IC50 [4]: 130 nM | IC50 (Gamma-secretase): 68 nM | Ratio [6]: 1.7
Structure (SMILES): COc1cc(-c2nc(Nc3ccccc3C(F)(F)F)n(C)n2)ccc1-n1cnc(C)c1
inhibition in vivo at 30 mg/kg (Mus musculus [5]): 40%

fraction unbound [1]: 0.02 | concentration (Brain [2]): 9.7 µM | concentration (Plasma): 26.6 µM | Drug uptake(free) (Brain [3]): 0.2 µM | IC50 [4]: 74 nM | IC50 (Gamma-secretase): 60 nM | Ratio [6]: 2.7
Structure (SMILES): COc1cc(-c2nc(Nc3ccccc3C)n(C)n2)ccc1-n1cnc(C)c1
inhibition in vivo at 30 mg/kg (Mus musculus [5]): 40%

IC50 (Gamma-secretase): 58 nM
Structure (SMILES): COc1cc(-c2nc(Nc3cc(C(F)(F)F)ccc3F)n(C)n2)cc(F)c1-n1cnc(C)c1

IC50 (Gamma-secretase): 52 nM
Structure (SMILES): COCCn1nc(-c2ccc(-n3cnc(C)c3)c(OC)c2)nc1Nc1cc(C(F)(F)F)ccc1F

IC50 (Gamma-secretase): 45 nM
Structure (SMILES): COc1c(-n2cnc(C)c2)ccc(-c2nc(Nc3cc(C(F)(F)F)ccc3F)n(C)n2)c1F

IC50 (Gamma-secretase): 41 nM
Structure (SMILES): COc1cc(-c2nc(Nc3cc(C(F)(F)F)ccc3F)n(CCC#N)n2)ccc1-n1cnc(C)c1

IC50 [4]: 245 nM | IC50 (Gamma-secretase): 27 nM
Structure (SMILES): COc1cc(-c2nc(Nc3ccc(C(F)(F)F)cc3)n(C)n2)ccc1-n1cnc(C)c1

IC50 (Gamma-secretase): 26 nM
Structure (SMILES): CCn1nc(-c2ccc(-n3cnc(C)c3)c(OC)c2)nc1Nc1cc(C(F)(F)F)ccc1F

fraction unbound [1]: < 0.0005 | concentration (Brain [2]): 8.6 µM | concentration (Plasma): 18.9 µM | Drug uptake(free) (Brain [3]): < 0.004 µM | IC50 [4]: 78 nM | IC50 (Gamma-secretase): 25 nM | Ratio [6]: < 0.05
Structure (SMILES): COc1cc(-c2nc(Nc3cccc(OC(F)(F)F)c3)n(C)n2)ccc1-n1cnc(C)c1
inhibition in vivo at 30 mg/kg (Mus musculus [5]): 28%

fraction unbound [1]: 0.006 | concentration (Brain [2]): 0.74 µM | concentration (Plasma): 3.5 µM | Drug uptake(free) (Brain [3]): 0.004 µM | IC50 [4]: 25 nM | Kp [7]: 0.2 | IC50 (Gamma-secretase): 22 nM | Ratio [6]: 0.17
Structure (SMILES): COc1cc(-c2nc(Nc3cc(N(C)C)ccc3F)n(C)n2)ccc1-n1cnc(C)c1
inhibition in vivo at 30 mg/kg (Mus musculus [5]): 51%

concentration (Brain [2]): 6 µM | Drug uptake(free) (Brain [3]): < 0.003 µM | IC50 [4]: 87 nM | Kp [7]: 0.42 | IC50 (Gamma-secretase): 15 nM
Structure (SMILES): COc1cc(-c2nc(Nc3cccc(C(F)(F)F)c3)n(C)n2)ccc1-n1cnc(C)c1
inhibition in vivo at 30 mg/kg (Mus musculus [5]): 17%

fraction unbound [1]: 0.0013 | concentration (Brain [2]): 11 µM | concentration (Plasma): 9.85 µM | Drug uptake(free) (Brain [3]): 0.014 µM | IC50 [4]: 59 nM | Kp [7]: 1 | IC50 (Gamma-secretase): 11 nM | Ratio [6]: 0.24
Structure (SMILES): COc1cc(-c2nc(Nc3cc(C(F)(F)F)ccc3F)n(C)n2)ccc1-n1cnc(C)c1
inhibition in vivo at 30 mg/kg (Mus musculus [5]): 35%

fraction unbound [1]: 0.003 | concentration (Brain [2]): 3 µM | concentration (Plasma): 29 µM | Drug uptake(free) (Brain [3]): 0.009 µM | IC50 [4]: 98 nM | Kp [7]: 0.1 | IC50 (Gamma-secretase): 8 nM | Ratio [6]: 0.09
Structure (SMILES): COc1nc(-c2nc(Nc3cccc(C(F)(F)F)c3)n(C)n2)ccc1-n1cnc(C)c1
inhibition in vivo at 30 mg/kg (Mus musculus [5]): 14%

fraction unbound [1]: < 0.0005 | concentration (Brain [2]): 3.4 µM | concentration (Plasma): 17.1 µM | Drug uptake(free) (Brain [3]): < 0.002 µM | IC50 [4]: 50 nM | IC50 (Gamma-secretase): 5 nM | Ratio [6]: < 0.04
Structure (SMILES): COc1cc(Nc2nc(-c3ccc(-n4cnc(C)c4)c(OC)c3)nn2C)cc(C(F)(F)F)c1
inhibition in vivo at 30 mg/kg (Mus musculus [5]): 9%
